23 sequences from the EternaBench riboswitch data can be followed below.

Series [1] concerns MS2 coat protein. The series can be described thus: apparent Kd, MS2 coat protein; higher = weaker binding; RNA-MaP array; tryptophan 2.4 mM where present. Summed up: (§1)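 The titrant was SNAP-549-labelled MS2 coat protein, run from 0.7 or 1.5 nM in doubling steps to 3 µM. It was applied to designs transcribed by stalled E. coli RNA polymerase on Illumina sequencing-chip clusters, without ligand first and then with constant ligand, in 100 mM Tris-HCl pH 7.5, 80 mM KCl, 4 mM MgCl2, BSA, DTT, yeast tRNA and Tween-20. The apparent Kd is the median of filtered per-cluster binding-curve fits, with green signal normalised to red-channel RNA signal and control-cluster median Fmax.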

The subject of series [2] is MS2 coat protein. Put plainly: apparent Kd, MS2 coat protein; higher = weaker binding; RNA-MaP array; theophylline 2 mM where present. A digest of the protocol:
as §1

[3] abbreviates: designed as: ON switch for tryptophan, no ligand.
Where [4] appears, read: ligand present: tryptophan, designed as: ON switch for tryptophan.
Where [5] appears, read: designed as: ON switch for theophylline, no ligand.
Setting [6] is: ligand present: theophylline, designed as: ON switch for theophylline.
Setting [7] is: designed as: OFF switch for theophylline, no ligand.
The mark [8] stands for this setting: ligand present: theophylline, designed as: OFF switch for theophylline.

One may read the apparent Kd as the concentration giving half-maximal binding under the conditions of the assay. For “UCGAAUGCGGCGGCCGCCACUCGCGGAUAACGAUAGCUUAACAUGAGGAUCACCCAUGUGUCAUGGAGGACCGGGCCCAUACCGU”, the “apparent Kd” value with MS2 coat protein [1] (setting [3]) was 22.7 nM; with MS2 coat protein [1] (setting [4]), 21.1 nM.
Taken in the same sequence, the figures for “GCAUCCUAGUCGGCCGCCACUGGUACGAACACCUUCACCCGUGUGCACAUGAGGAUCACCCAUGUCAGGACCGGGACUAGGAUGC” were 9.36 nM and 9.66 nM.
Taken in the same sequence, the figures for “AAAUUAUAGGCGGCCGCCACUAGAGUUAGGCUUAUGUACUGGGUAACAUGAGGAUCACCCAUGUAUAGGACCGGGCCAUAAUAAA” were 53.5 nM and 52.6 nM.
Regarding “AAAGAUCGGAAACGAUCGGCGGCUUGGGCGCGAGGACCGGUACGGCCGCCACUCGGGAAACAUGAGGAUCACCCAUGUUGCUAGC”, the “apparent Kd” value in the series on MS2 coat protein [1] (designed as: OFF switch for tryptophan, no ligand) is 13.7 nM; in the series on MS2 coat protein [1] (ligand present: tryptophan, designed as: OFF switch for tryptophan) it was 15.2 nM.
In the case of “AUCGUACCUGGUGAUACCAGCAAUUGCUCGUGACAUGAGGAUCACCCAUGUGGCCAGUGAUGCCCUUGGCAGCAUGGUCGGUGCA”, the “apparent Kd” value in the series with MS2 coat protein [2] (setting [5]) was 164 nM; in the series with MS2 coat protein [2] (setting [6]), 89.3 nM.
The matching figures for “AUCGUACCUGAGGAUACCAGCAUGUGAUCAUAACAUGAGGAUCACCCAUGUAAUCAGUGAUGCCCUUGGCAGCUUAGUCGAUACA”: 75.5 nM and 45.2 nM.
Taken in the same sequence, the figures for “UCGUGUAUAACGGAUACCAGUGAGAAGGAUACAUGAGGAUCACCCAUGUGAGUUGAUGUACACCCUUGGCAGCUGUAUAUAUCUA” were 75.5 nM and 49.6 nM.
For the sequence “UUAUUUAUAAUGGAUACCAGUCGUAUGGCCCGGCAUCCUGACAUGAGGAUCACCCAUGUCGACCCUUGGCAGCUGUUAUGGGUUU”, the “apparent Kd” value in the series on MS2 coat protein [2] (setting [7]) stood at 13.5 nM; in the series with MS2 coat protein [2] (setting [8]) it was 20 nM.
In the case of “ACACAUGAGGAUCACCCAUGUUCAAUAGAUACCAGUGAUACGGUGCACCCUUGGCAGCUGUUGCUGAGUGAUGGUUCCCUCGGUA”, the “apparent Kd” value with MS2 coat protein [2] (setting [5]) was determined as 41.3 nM; with MS2 coat protein [2] (setting [6]), 65.4 nM.
For “ACGAACUGUAGUGAUACCAGACGUACAUGAGGAUCACCCAUGUUGUAAACAUGGUGAAUAGUCCCUUGGCAGCACAGUUAGUUCG”, the “apparent Kd” value came out at 182 nM in the series with MS2 coat protein [2] (setting [7]) and 738 nM in the series on MS2 coat protein [2] (setting [8]).
In the case of “UGACAUUGCUCAGAUACCAGACAUGAGGAUCACCCAUGUACCAAGGUAAAGAAAUAACGUGUCCCUUGGCAGCUGAGCAAUGUCU”, the “apparent Kd” value with MS2 coat protein [2] (setting [7]) amounted to 10.1 nM; in the series on MS2 coat protein [2] (setting [8]) it was 98.8 nM.
“UUUUAACAUGAGGAUCACCCAUGUAAUGAUACCAGAGACGAAAGUCUCCCUUGGCAGCAUAAUCAUUACAUGAGAUGGAAACAUC”: the “apparent Kd” value in the series on MS2 coat protein [2] (setting [5]) stood at 30.6 nM; with MS2 coat protein [2] (setting [6]) it was 116 nM.
“UUAAAUGUGACGGAUACCAGCGUGUUGUAGAACAUGAGGAUCACCCAUGUAGUGAUCAUGCGCCCUUGGCAGCUGGUAUGUUUGA”: the “apparent Kd” value with MS2 coat protein [2] (setting [5]) turned out to be 379 nM; in the series with MS2 coat protein [2] (setting [6]), 607 nM.
With “CGGCCCUCACAUGAGGAUCACCCAUGUGAUACCAGCCUGGAAACAGGCCCUUGGCAGCACAGGUCAUCAAAAGAUGACCAAGCCG”, the “apparent Kd” value in the series on MS2 coat protein [2] (setting [7]) came to 12.5 nM; with MS2 coat protein [2] (setting [8]), 63.9 nM.
On to “UGUAUGUGAUUUGAUACCAGAUCAGCUGGUUAUACAUGAGGAUCACCCAUGUUACUUUGGGUCCCUUGGCAGCAAAUCGCAUACU”, for which the “apparent Kd” value worked out at 487 nM in the series on MS2 coat protein [2] (setting [5]) and 28.4 nM in the series on MS2 coat protein [2] (setting [6]).
In the case of “GAUGAACUAUUUGAUACCAGACUACAUGAGGAUCACCCAUGUGAGUUUAUACUUCAGUCAGUCCCUUGGCAGCAAAUAGUUUAUC”, the entries for the “apparent Kd” value in the series on MS2 coat protein [2] (setting [7]) and with MS2 coat protein [2] (setting [8]) were 44.9 nM and 99.3 nM, respectively.
As for “AGUGUUAUAACUGAUACCAGACCUUUGCUUAUACAUGAGGAUCACCCAUGUAAAAUGGCGGUCCCUUGGCAGCAGAGAAUACACA”, the “apparent Kd” value was 33.5 nM in the series on MS2 coat protein [2] (setting [5]) and 12.5 nM in the series with MS2 coat protein [2] (setting [6]).
With “CGCUACGUAACUGAUACCAGUGUACUGACAUGAGGAUCACCCAUGUUGGGUUUUGUUGUACACCCUUGGCAGCAGAAUCGUAGCG”, the results for the “apparent Kd” value with MS2 coat protein [2] (setting [7]) and in the series with MS2 coat protein [2] (setting [8]) were 70.3 nM and 95.3 nM, respectively.
On to “UACAGUACAACAGAUACCAGACAGUACUCUAGAUUGCAACAUGAGGAUCACCCAUGUAUAGUCCCUUGGCAGCUGUAAUGGGUGA”, for which the “apparent Kd” value in the series with MS2 coat protein [2] (setting [5]) is 180 nM; in the series with MS2 coat protein [2] (setting [6]) it was 441 nM.
Turning to “ACAUGAAGAACAGCGGUGGGCGCGCUCGAUACCAGUACUUUGAUAUACCCUUGGCAGCGACAUGAGGAUCACCCAUGUGAGAUGA”, the “apparent Kd” value in the series with MS2 coat protein [2] (setting [7]) worked out at 18.7 nM; in the series with MS2 coat protein [2] (setting [8]) it was 27.2 nM.
The matching figures for “ACAUGAGGAUCACCCAUGUUCCUCAUUGAUACCAGUGAAUUUAGACGCCCUUGGCAGCGAGUUUAAGAAGAAGAAGUUUUUUUUU”: 667 nM and 895 nM.
For the sequence “AUAAGUAAGUUUUCGUGUUUUAUUACAGAUACCAGACUAUACGUUGUCCCUUGGCAGCUGGAUUACAUGAGGAUCACCCAUGUUG”, the “apparent Kd” value in the series with MS2 coat protein [2] (setting [7]) was determined as 24.5 nM; in the series on MS2 coat protein [2] (setting [8]) it was 54.3 nM.
With “UGUAACAUGAGGAUCACCCAUGUAAGUGAUACCAGAUAAGUAGUAGUCCCUUGGCAGCAUAUUGGGCAAGUGUAUAGUCUAUACG”, the “apparent Kd” value is 49.8 nM with MS2 coat protein [2] (setting [5]) and 53.5 nM in the series on MS2 coat protein [2] (setting [6]).
